Test results taken from ChEMBL document CHEMBL1143945, “N-phenethyl and N-naphthylmethyl isatins and analogues as in vitro cytotoxic agents” (Bioorg Med Chem, 2008).

How the values were obtained:
U-937 = test: Cytotoxicity against human U937 cells; type: functional, cell-based
In short: (§1)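 ATCC lines kept in RPMI-1640 with 2 mM L-glutamine, sodium bicarbonate, 5% FCS at 37 °C, 5% CO2. Adherent cells trypsinized, and viable cells counted by Trypan blue on a hemocytometer before seeding. MTS (CellTiter 96 AQueous One) metabolic read-out. IC50 is 50% inhibition of metabolic activity from sigmoidal dose-response curves. Triplicates in at least two independent experiments.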

Jurkat = test: Cytotoxicity against human Jurkat cells; type: functional, cell-based; in short: as §1
[1] = Inhibition of bovine neuronal tubulin polymerization for 60 mins; set-up: species or system Bos taurus
In short: (§2)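 Purified bovine neuronal tubulin reaction mix from a commercial kit, run per the manufacturer. Compound or DMSO vehicle is added at varying concentrations. Polymerization is followed kinetically at 37 °C for 1 h by fluorescence, excitation 360 ± 10 nm and emission 440 ± 10 nm. IC50 is read at the 20 or 60 min time point. Duplicates in one experiment.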

MCF7 = test: Cytotoxicity against human MCF7 cells; type: functional, cell-based; in short: as §1
MDA-MB-231 = test: Cytotoxicity against human MDA-MB-231 cells; type: functional, cell-based; in short: as §1
HCT-116 = test: Cytotoxicity against human HCT116 cells; type: functional, cell-based; in short: as §1
A-375 = test: Cytotoxicity against human A375 cells; type: functional, cell-based; in short: as §1
[2] = Inhibition of bovine neuronal tubulin polymerization for 20 mins; set-up: species or system Bos taurus; in short: as §2
PC-3 = test: Cytotoxicity against human PC3 cells; type: functional, cell-based; in short: as §1

| IC50 [1] [µM] | IC50 [2] [µM] | SMILES | IC50 (U-937) [µM] | IC50 (Jurkat) [µM] | IC50 (MCF7) [µM] | IC50 (MDA-MB-231) [µM] | IC50 (HCT-116) [µM] | IC50 (A-375) [µM] | IC50 (PC-3) [µM] |
| --- | --- | --- | --- | --- | --- | --- | --- | --- | --- |
| – | – | O=C(CN1C(=O)C(=O)c2cc(Br)cc(Br)c21)c1ccc(Br)cc1 | 9.18 | – | – | – | – | – | – |
| – | – | O=C(CN1C(=O)C(=O)c2cc(Br)cc(Br)c21)c1cccc(Br)c1 | 6.36 | – | – | – | – | – | – |
| 6.47 | 2.87 | O=C1C(=O)N(Cc2ccc3ccccc3c2)c2c(Br)cc(Br)cc21 | 0.74 | 0.41 | 3.5 | 2.56 | 1.51 | 6.56 | 2.29 |
| – | – | COc1ccc(CCN2C(=O)C(=O)c3cc(Br)cc(Br)c32)cc1 | 2.35 | 2.66 | – | 4.51 | – | – | – |
| – | – | O=C(CN1C(=O)C(=O)c2cc(Br)cc(Br)c21)c1ccccc1 | 9.97 | – | – | – | – | – | – |
| 6.6 | 4.04 | O=C1C(=O)N(CCc2ccccc2)c2c(Br)cc(Br)cc21 | 0.78 | 1.52 | – | 4.35 | – | – | – |
| – | – | O=C1C(=O)N(CCc2ccc(Br)cc2)c2c(Br)cc(Br)cc21 | 0.88 | 1.15 | 6.02 | 2.01 | 1.62 | 4.34 | 2.21 |
| – | – | COc1cccc(CCN2C(=O)C(=O)c3cc(Br)cc(Br)c32)c1 | 1.07 | 2 | – | 5.24 | – | – | – |
| – | – | O=C1C(=O)N(CCc2cccc(Br)c2)c2c(Br)cc(Br)cc21 | 0.78 | 1.21 | 4.04 | 2.72 | 1.41 | 3.44 | 2.09 |
| 12 | 4.71 | O=C1C(=O)N(Cc2cccc3ccccc23)c2c(Br)cc(Br)cc21 | 0.19 | 0.91 | 7.71 | 2.49 | 1.15 | 3.95 | 1.44 |
| – | – | COc1cccc(C(=O)CN2C(=O)C(=O)c3cc(Br)cc(Br)c32)c1 | 4.7 | – | – | – | – | – | – |
| – | – | COc1ccc(C(=O)CN2C(=O)C(=O)c3cc(Br)cc(Br)c32)cc1 | 5.32 | – | – | – | – | – | – |
| 1.66 | 0.95 | CC[C@]1(O)C[C@@H]2CN(CCc3c([nH]c4ccccc34)[C@@](C(=O)OC)(c3cc4c(cc3OC)N(C)[C@H]3[C@@](O)(C(=O)OC)[C@H](OC(C)=O)[C@]5(CC)C=CCN6CC[C@]43[C@@H]65)C2)C1 [VINBLASTINE] | – | – | – | – | – | – | – |
